Assay results from ChEMBL document CHEMBL4014347, “Targeting Mycolic Acid Transport by Indole-2-carboxamides for the Treatment of Mycobacterium abscessus Infections” (J Med Chem, 2017).
≈ marks a conversion by molar mass, not a printed value.

Assays:
[1] = system: Mycobacteroides abscessus; assay: Antibacterial activity against non CF patient derived Mycobacterium abscessus subsp. abscessus isolate CIP104536 smooth variant after 3 to 5 days by two fold serial dilution method; assay type: functional
Method in brief: (§1)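 Broth microdilution in cation-adjusted Mueller−Hinton broth per CLSI; inoculum 5 × 10^6 CFU/mL of exponential-phase bacteria; two-fold serial dilutions, solvent-only wells as control; 30 °C for 3−5 days; MIC read visually and confirmed by absorbance at 560 nm; triplicate on three independent occasions.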

Cytochrome P450 2C9 = Cytochrome P450 2C9 (Homo sapiens, UniProt P11712); assay: Inhibition of CYP2C9 in human liver microsomes preincubated for 5 mins followed by NADPH addition measured after 10 mins by LC-MS/MS analysis; assay type: ADME
Cytochrome P450 2C9, sequence (P11712 whole entry): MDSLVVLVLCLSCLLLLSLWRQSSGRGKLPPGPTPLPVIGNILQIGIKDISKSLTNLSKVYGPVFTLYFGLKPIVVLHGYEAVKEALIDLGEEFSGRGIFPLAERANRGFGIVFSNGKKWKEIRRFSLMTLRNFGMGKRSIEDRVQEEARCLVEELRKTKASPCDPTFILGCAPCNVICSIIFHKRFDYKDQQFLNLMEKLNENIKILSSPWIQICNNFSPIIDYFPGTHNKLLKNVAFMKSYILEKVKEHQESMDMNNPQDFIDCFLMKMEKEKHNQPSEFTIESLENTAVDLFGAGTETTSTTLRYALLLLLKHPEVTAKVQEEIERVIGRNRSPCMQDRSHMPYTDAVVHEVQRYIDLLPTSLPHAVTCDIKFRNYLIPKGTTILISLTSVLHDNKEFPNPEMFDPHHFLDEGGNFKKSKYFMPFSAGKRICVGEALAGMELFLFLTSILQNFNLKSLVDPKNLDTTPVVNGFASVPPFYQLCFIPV

Vero = assay: Cytotoxicity against African green monkey Vero cells; assay type: cell-based; conditions: Chlorocebus sabaeus
CYP1A2 = target: T1, CYP1A2 (Homo sapiens, UniProt P05177); assay: Inhibition of CYP1A2 in human liver microsomes preincubated for 5 mins followed by NADPH addition at 10 uM measured after 10 mins by LC-MS/MS analysis relative to control; assay type: ADME
T1 sequence (P05177 whole entry): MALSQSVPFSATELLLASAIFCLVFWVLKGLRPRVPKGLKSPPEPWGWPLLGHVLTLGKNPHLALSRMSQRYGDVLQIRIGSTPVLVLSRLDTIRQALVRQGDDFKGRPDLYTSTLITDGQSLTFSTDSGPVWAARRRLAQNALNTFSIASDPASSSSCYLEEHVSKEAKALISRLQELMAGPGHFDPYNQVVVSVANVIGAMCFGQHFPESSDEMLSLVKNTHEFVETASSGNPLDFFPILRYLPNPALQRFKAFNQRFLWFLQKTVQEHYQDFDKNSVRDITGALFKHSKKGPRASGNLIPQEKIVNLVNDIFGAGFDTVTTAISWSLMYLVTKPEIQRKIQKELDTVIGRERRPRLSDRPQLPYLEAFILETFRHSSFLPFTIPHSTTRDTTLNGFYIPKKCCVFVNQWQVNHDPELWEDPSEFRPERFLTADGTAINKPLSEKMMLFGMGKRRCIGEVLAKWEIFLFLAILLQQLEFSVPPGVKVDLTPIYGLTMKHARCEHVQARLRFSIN

Liver = assay: Intrinsic clearance in mouse liver microsomes at 0.5 uM in presence of NADPH by LC-MS/MS analysis; assay type: ADME, microsome
Method in brief: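 Compound (0.5 μM) incubated with mouse or rat liver microsomes plus NADPH regenerating system; aliquots every 3 min over 30 min analysed for parent by LC-MS/MS; monoexponential decay rate normalized to microsomal protein, expressed as mL/min/g liver.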

[2] = system: Mycobacteroides abscessus; assay: Antibacterial activity against CF patient derived Mycobacterium abscessus subsp. massiliense isolate 210 rough variant after 3 to 5 days by two fold serial dilution method; assay type: functional; method in brief: as §1
[3] = system: Mycobacteroides abscessus; assay: Antibacterial activity against CF patient derived Mycobacterium abscessus subsp. abscessus isolate 3321 smooth variant after 3 to 5 days by two fold serial dilution method; assay type: functional; method in brief: as §1
Cytochrome P450 2C8 = target: T2, Cytochrome P450 2C8 (Homo sapiens, UniProt P10632); assay: Inhibition of CYP2C8 in human liver microsomes preincubated for 5 mins followed by NADPH addition measured after 10 mins by LC-MS/MS analysis; assay type: ADME
T2 sequence (P10632 whole entry): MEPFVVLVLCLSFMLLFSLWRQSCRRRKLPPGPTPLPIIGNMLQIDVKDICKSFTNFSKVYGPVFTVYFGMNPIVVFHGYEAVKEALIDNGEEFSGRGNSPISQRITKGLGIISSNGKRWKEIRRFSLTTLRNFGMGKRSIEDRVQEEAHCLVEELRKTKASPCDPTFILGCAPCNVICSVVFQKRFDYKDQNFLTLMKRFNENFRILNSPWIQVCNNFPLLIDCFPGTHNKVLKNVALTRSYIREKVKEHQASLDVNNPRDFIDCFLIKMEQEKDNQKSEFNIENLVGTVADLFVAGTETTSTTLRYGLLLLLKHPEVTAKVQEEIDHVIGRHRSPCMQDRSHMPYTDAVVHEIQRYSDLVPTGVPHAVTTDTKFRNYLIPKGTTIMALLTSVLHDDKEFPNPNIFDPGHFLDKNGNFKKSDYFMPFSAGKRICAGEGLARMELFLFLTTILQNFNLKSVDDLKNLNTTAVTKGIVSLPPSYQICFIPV

CYP3A4 = CYP3A4 (Homo sapiens, UniProt P08684); assay: Inhibition of CYP3A4 in human liver microsomes preincubated for 5 mins followed by NADPH addition at 10 uM measured after 5 mins by LC-MS/MS analysis relative to control; assay type: ADME
CYP3A4, sequence (P08684 whole entry): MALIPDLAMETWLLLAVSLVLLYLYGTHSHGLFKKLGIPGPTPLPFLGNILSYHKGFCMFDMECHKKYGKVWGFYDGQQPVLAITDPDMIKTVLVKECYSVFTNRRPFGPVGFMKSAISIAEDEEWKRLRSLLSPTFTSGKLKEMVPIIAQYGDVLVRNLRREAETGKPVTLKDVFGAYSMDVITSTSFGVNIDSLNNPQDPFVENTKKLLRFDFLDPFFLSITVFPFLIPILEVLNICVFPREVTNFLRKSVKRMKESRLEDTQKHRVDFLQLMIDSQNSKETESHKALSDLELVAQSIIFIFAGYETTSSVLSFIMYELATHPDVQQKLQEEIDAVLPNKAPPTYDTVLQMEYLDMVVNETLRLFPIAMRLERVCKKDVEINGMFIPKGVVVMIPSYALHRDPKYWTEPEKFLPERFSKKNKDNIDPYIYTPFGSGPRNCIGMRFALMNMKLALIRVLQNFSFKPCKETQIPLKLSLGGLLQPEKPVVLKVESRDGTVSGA

Salmonella typhimurium [4] = assay: Mutagenicity in Salmonella typhimurium TA98 in presence of rat liver S9 fraction assessed as increase in revertant colonies at 0.24 to 500 ug/well after 72 hrs by Ames test relative to control; assay type: toxicity; conditions: salmonella enterica subsp. enterica serovar typhimurium, s9, 72 h
Method in brief: (§2)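 Reverse mutation at histidine locus in S. typhimurium TA98 (frameshift) and TA100 (base-pair substitution), with and without S9; 0.24−500 μg/well; 37 ± 2 °C for 72 h, triplicates; DMSO vehicle; sodium azide, 2-nitrofluorene, 2-aminoanthracene positive controls; positive if revertants rise ≥2-fold over negative control dose-dependently.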

[5] = system: Mycobacteroides abscessus; assay: Antibacterial activity against non CF patient derived Mycobacterium abscessus subsp. abscessus isolate 2587 smooth variant after 3 to 5 days by two fold serial dilution method; assay type: functional; method in brief: as §1
[6] = Antibacterial activity against CF patient derived Mycobacterium abscessus subsp. bolletii isolate 112 rough variant after 3 to 5 days by two fold serial dilution method; assay type: functional; conditions: Mycobacteroides abscessus; method in brief: as §1
[7] = Antibacterial activity against CF patient derived Mycobacterium abscessus subsp. bolletii isolate 114 smooth variant after 3 to 5 days by two fold serial dilution method; assay type: functional; conditions: Mycobacteroides abscessus; method in brief: as §1
[8] = system: Mycobacteroides abscessus; assay: Antibacterial activity against CF patient derived Mycobacterium abscessus subsp. abscessus isolate 2648 rough variant after 3 to 5 days by two fold serial dilution method; assay type: functional; method in brief: as §1
[9] = system: Mycobacteroides abscessus; assay: Antibacterial activity against CF patient derived Mycobacterium abscessus subsp. massiliense isolate 111 smooth variant after 3 to 5 days by two fold serial dilution method; assay type: functional; method in brief: as §1
[10] = Permeability of the compound at 25 uM at pH 7.4 after 4 hrs by LC-MS based PAMPA; assay type: physicochemical; conditions: read-out: permeability
Method in brief: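 PAMPA: 25 μM compound in aqueous buffer at pH 7.4 or 5.0 (pH adjusted with NaOH) in donor plate, triplicate; acceptor membrane coated with GIT-0 lipid, acceptor sink buffer; 4 h at 25 ± 2 °C; donor and acceptor solutions analysed by LC-MS (UPLC).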

Salmonella typhimurium [11] = assay: Mutagenicity in Salmonella typhimurium TA100 assessed as increase in revertant colonies at 0.24 to 500 ug/well after 72 hrs by Ames test relative to control; assay type: toxicity; conditions: salmonella enterica subsp. enterica serovar typhimurium; method in brief: as §2
[12] = system: Mycobacterium tuberculosis; assay: Antibacterial activity against Mycobacterium tuberculosis by AlamarBlue assay; assay type: functional
CYP2C19 = CYP2C19 (Homo sapiens, UniProt P33261); assay: Inhibition of CYP2C19 in human liver microsomes preincubated for 5 mins followed by NADPH addition at 10 uM measured after 40 mins by LC-MS/MS analysis relative to control; assay type: ADME
CYP2C19, sequence (P33261 whole entry): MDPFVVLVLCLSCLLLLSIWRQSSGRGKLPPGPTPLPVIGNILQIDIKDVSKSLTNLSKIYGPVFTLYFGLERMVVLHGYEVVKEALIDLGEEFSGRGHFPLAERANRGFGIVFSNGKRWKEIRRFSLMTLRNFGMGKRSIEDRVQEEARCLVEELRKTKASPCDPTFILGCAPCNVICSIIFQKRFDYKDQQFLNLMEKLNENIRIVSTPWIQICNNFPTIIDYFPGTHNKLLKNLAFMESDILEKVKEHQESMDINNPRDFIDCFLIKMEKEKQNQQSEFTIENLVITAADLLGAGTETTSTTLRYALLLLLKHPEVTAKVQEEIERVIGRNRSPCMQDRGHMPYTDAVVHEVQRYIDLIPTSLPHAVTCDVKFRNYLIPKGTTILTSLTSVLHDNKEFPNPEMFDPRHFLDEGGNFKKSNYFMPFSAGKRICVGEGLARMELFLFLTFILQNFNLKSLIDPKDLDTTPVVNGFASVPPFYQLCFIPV

**Q.** For `O=C(NC1CCCCCC1)c1cc2c(Cl)cc(Cl)cc2[nH]1`, which MIC [1] is on record?
**A.** Its MIC is 0.125 µg/mL (≈ 0.384 µM).

**Q.** And the IC50 (Cytochrome P450 2C9)?
**A.** The IC50 was at most 20 µM.

**Q.** What about the IC50 (Vero) of the same compound?
**A.** Its IC50 is 8 to 16 µg/mL (≈ 24.6 to 49.2 µM).

**Q.** And the inhibition at 10 min, 10 µM (CYP1A2)?
**A.** Its inhibition at 10 min, 10 µM is 19%.

**Q.** And the CLH (Liver)?
**A.** The CLH was 4.8 mL/min/g.

**Q.** What about the MIC [2] of the same compound?
**A.** Its MIC is 0.125 µg/mL (≈ 0.384 µM).

**Q.** What about the MIC [3] of the same compound?
**A.** The MIC was 0.125 µg/mL (≈ 0.384 µM).

**Q.** And the IC50 (Cytochrome P450 2C8)?
**A.** The IC50 was at most 20 µM.

**Q.** And the inhibition at 5 min, 10 µM (CYP3A4)?
**A.** The inhibition at 5 min, 10 µM was 1%.

**Q.** What about the “fold change (FC)” value (Salmonella typhimurium [4]) of the same compound?
**A.** The value was under 2.

**Q.** What about the MIC [5] of the same compound?
**A.** Its MIC is 0.125 µg/mL (≈ 0.384 µM).

**Q.** What about the MIC [6] of the same compound?
**A.** The MIC was 0.125 µg/mL (≈ 0.384 µM).

**Q.** And the MIC [7]?
**A.** The MIC was 0.125 µg/mL (≈ 0.384 µM).

**Q.** What about the MIC [8] of the same compound?
**A.** The MIC was 0.125 µg/mL (≈ 0.384 µM).

**Q.** And the MIC [9]?
**A.** Its MIC is 0.125 µg/mL (≈ 0.384 µM).

**Q.** And the Papp at 4 h, 25 µM [10]?
**A.** Its Papp at 4 h, 25 µM is 0.2 ×10⁻⁶ cm/s.

**Q.** What about the “fold change (FC)” value (Salmonella typhimurium [11]) of the same compound?
**A.** Its value is under 2.

**Q.** What about the “MIC=<90” value [12] of the same compound?
**A.** The value was 3.9 ng/mL (≈ 0.012 µM).

**Q.** And the inhibition at 40 min, 10 µM (CYP2C19)?
**A.** Its inhibition at 40 min, 10 µM is 4%.
